Converted amounts (≈) assume the structure as drawn.
Columns and labels:
Type in all cases: functional
Pseudomonas aeruginosa [1] = assay: Antimicrobial activity against beta-lactam resistant Pseudomonas aeruginosa PAO1 deficient in ampD and ampDh3 gene selected in vitro after antipseudomonal treatment of intensive care unit patient by broth microdilution method
Method in brief: (§1)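 Broth microdilution MICs per CLSI M100-S18, over 0.12 to 256 μg/ml. Strains are PAO1 and its mutants. oprD mutants were selected overnight on Mueller-Hinton agar with 4 μg/ml imipenem, passaged antibiotic-free, then confirmed by oprD amplification and sequencing. PAO1 and ATCC 27853 were run alongside as quality controls.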

Pseudomonas aeruginosa [2] = assay: Antimicrobial activity against beta-lactam resistant Pseudomonas aeruginosa PAOD1 harboring oprD spontaneous mutant and deficient in ampD gene selected in vitro after antipseudomonal treatment of intensive care unit patient by broth microdilution method; method in brief: as §1
Pseudomonas aeruginosa [3] = assay: Antimicrobial activity against beta-lactam resistant Pseudomonas aeruginosa PAO1 deficient in ampD gene selected in vitro after antipseudomonal treatment of intensive care unit patient by broth microdilution method; method in brief: as §1
Pseudomonas aeruginosa [4] = assay: Antimicrobial activity against beta-lactam resistant Pseudomonas aeruginosa PAOD1 harboring oprD spontaneous mutant selected in vitro after antipseudomonal treatment of intensive care unit patient by broth microdilution method; method in brief: as §1
Pseudomonas aeruginosa [5] = assay: Antimicrobial activity against Pseudomonas aeruginosa AmpC overexpressing clinical isolate selected in vitro after antipseudomonal treatment of intensive care unit patient by broth microdilution method
Method in brief: (§2)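 MICs by standard CLSI broth microdilution (M100-S18) at 0.12 to 256 μg/ml. The isolates are sequential P. aeruginosa isolates that emerged during antipseudomonal therapy of patients in a Spanish ICU (2002–2003). P. aeruginosa PAO1 and ATCC 27853 were run in parallel for quality control.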

Pseudomonas aeruginosa [6] = assay: Antimicrobial activity against Pseudomonas aeruginosa clinical isolate selected in vitro after antipseudomonal treatment of intensive care unit patient by broth microdilution method; method in brief: as §2
Pseudomonas aeruginosa [7] = assay: Antimicrobial activity against ciprofloxacin resistant Pseudomonas aeruginosa clinical isolate selected in vitro after antipseudomonal treatment of intensive care unit patient by broth microdilution method; method in brief: as §2
Pseudomonas aeruginosa [8] = assay: Antimicrobial activity against cefipime resistant Pseudomonas aeruginosa by microdilution method
Pseudomonas aeruginosa [9] = assay: Antimicrobial activity against cefipime resistant Pseudomonas aeruginosa overexpressing MexXY-OprM gene by microdilution method
Pseudomonas aeruginosa [10] = assay: Antimicrobial activity against beta-lactam resistant Pseudomonas aeruginosa PAOD3 harboring oprD spontaneous mutant selected in vitro after antipseudomonal treatment of intensive care unit patient by broth microdilution method; method in brief: as §1
Pseudomonas aeruginosa [11] = assay: Antimicrobial activity against meropenem resistant Pseudomonas aeruginosa clinical isolate selected in vitro after antipseudomonal treatment of intensive care unit patient by broth microdilution method; method in brief: as §2
Pseudomonas aeruginosa [12] = assay: Antimicrobial activity against beta-lactam resistant Pseudomonas aeruginosa PAO1 by broth microdilution method; method in brief: as §1
Pseudomonas aeruginosa [13] = assay: Antimicrobial activity against beta-lactam resistant Pseudomonas aeruginosa PAOD2 harboring oprD spontaneous mutant and deficient in ampD gene by selected in vitro after antipseudomonal treatment of intensive care unit patient by broth microdilution method; method in brief: as §1
Pseudomonas aeruginosa [14] = assay: Antimicrobial activity against beta-lactam resistant Pseudomonas aeruginosa PAOD3 harboring oprD spontaneous mutant and deficient in dacB gene selected in vitro after antipseudomonal treatment of intensive care unit patient by broth microdilution method; method in brief: as §1
Pseudomonas aeruginosa [15] = assay: Antimicrobial activity against metallo beta-lactamase producing Pseudomonas aeruginosa isolates
Pseudomonas aeruginosa [16] = assay: Antimicrobial activity against beta-lactam resistant Pseudomonas aeruginosa PAO1 deficient in ampD and dacB gene selected in vitro after antipseudomonal treatment of intensive care unit patient by broth microdilution method; method in brief: as §1
Pseudomonas aeruginosa [17] = assay: Antimicrobial activity against multidrug resistant Pseudomonas aeruginosa clinical isolate selected in vitro after antipseudomonal treatment of intensive care unit patient by broth microdilution method; method in brief: as §2
Pseudomonas aeruginosa [18] = assay: Antimicrobial activity against PIP-tazobactam resistant Pseudomonas aeruginosa clinical isolate selected in vitro after antipseudomonal treatment of intensive care unit patient by broth microdilution method; method in brief: as §2
Pseudomonas aeruginosa [19] = assay: Antimicrobial activity against beta-lactam resistant Pseudomonas aeruginosa PAOD2 harboring oprD spontaneous mutant selected in vitro after antipseudomonal treatment of intensive care unit patient by broth microdilution method; method in brief: as §1
Pseudomonas aeruginosa [20] = assay: Antimicrobial activity against Imipenem resistant Pseudomonas aeruginosa clinical isolate selected in vitro after antipseudomonal treatment of intensive care unit patient by broth microdilution method; method in brief: as §2
Pseudomonas aeruginosa [21] = assay: Antimicrobial activity against beta-lactam resistant Pseudomonas aeruginosa PA01 deficient in dacB gene by broth microdilution method; method in brief: as §1
Pseudomonas aeruginosa [22] = assay: Antimicrobial activity against beta-lactam resistant Pseudomonas aeruginosa PAO1 deficient in ampD, […] gene selected in vitro after antipseudomonal treatment of intensive care unit patient by broth microdilution method; method in brief: as §1
Pseudomonas aeruginosa [23] = assay: Antimicrobial activity against pan-beta-lactam resistant Pseudomonas aeruginosa clinical isolate selected in vitro after antipseudomonal treatment of intensive care unit patient by broth microdilution method; method in brief: as §2
Pseudomonas aeruginosa [24] = assay: Antimicrobial activity against Ceftazidime resistant Pseudomonas aeruginosa clinical isolate selected in vitro after antipseudomonal treatment of intensive care unit patient by broth microdilution method; method in brief: as §2
Pseudomonas aeruginosa [25] = assay: Antimicrobial activity against beta-lactam resistant Pseudomonas aeruginosa PAOD1 harboring oprD spontaneous mutant and deficient in dacB gene selected in vitro after antipseudomonal treatment of intensive care unit patient by broth microdilution method; method in brief: as §1
Pseudomonas aeruginosa [26] = assay: Antimicrobial activity against beta-lactam resistant Pseudomonas aeruginosa PAOD2 harboring oprD spontaneous mutant and deficient in dacB gene selected in vitro after antipseudomonal treatment of intensive care unit patient by broth microdilution method; method in brief: as §1
Pseudomonas aeruginosa [27] = assay: Antimicrobial activity against Pseudomonas aeruginosa by after 18-20 hrs agar dilution method
Pseudomonas aeruginosa [28] = assay: Antimicrobial activity against beta-lactam resistant beta-lactam resistant Pseudomonas aeruginosa PAOD3 harboring oprD spontaneous mutant and deficient in ampD gene selected in vitro after antipseudomonal treatment of intensive care unit patient by broth microdilution method; method in brief: as §1
Pseudomonas aeruginosa [29] = assay: Antimicrobial activity against extended spectrum beta-lactamase producing Pseudomonas aeruginosa isolates by broth microdilution method
Pseudomonas aeruginosa [30] = assay: Antimicrobial activity against cefipime resistant Pseudomonas aeruginosa clinical isolate selected in vitro after antipseudomonal treatment of intensive care unit patient by broth microdilution method; method in brief: as §2
Pseudomonas aeruginosa [31] = assay: Antimicrobial activity against Pseudomonas aeruginosa clinical isolate assessed as resistant isolates selected in vitro after antipseudomonal treatment of intensive care unit patient by CLSI method

Cn1c(N)c(NC(=O)NCCN)c[n+]1CC1=C(C(=O)O)N2C(=O)[C@@H](NC(=O)/C(=N\OC(C)(C)C(=O)[O-])c3nsc(N)n3)[C@H]2SC1 [CEFTOLOZANE]
MIC (Pseudomonas aeruginosa [1]): 1 µg/mL (≈ 1.5 µM) | MIC (Pseudomonas aeruginosa [2]): 0.5 µg/mL (≈ 0.75 µM) | MIC (Pseudomonas aeruginosa [3]): 0.5 µg/mL (≈ 0.75 µM) | MIC (Pseudomonas aeruginosa [4]): 0.5 µg/mL (≈ 0.75 µM) | MIC (Pseudomonas aeruginosa [5]): 0.71 µg/mL (≈ 1.06 µM) | MIC50 (Pseudomonas aeruginosa [5]): 1 µg/mL (≈ 1.5 µM) | MIC90 (Pseudomonas aeruginosa [5]): 4 µg/mL (≈ 6 µM) | MIC50 (Pseudomonas aeruginosa [6]): 0.5 µg/mL (≈ 0.75 µM) | MIC80 (Pseudomonas aeruginosa [6]): 0.53 µg/mL (≈ 0.795 µM) | MIC90 (Pseudomonas aeruginosa [6]): 2 µg/mL (≈ 3 µM) | MIC (Pseudomonas aeruginosa [7]): 0.88 µg/mL (≈ 1.32 µM) | MIC50 (Pseudomonas aeruginosa [7]): 1 µg/mL (≈ 1.5 µM) | MIC90 (Pseudomonas aeruginosa [7]): 4 µg/mL (≈ 6 µM) | MIC (Pseudomonas aeruginosa [8]): 1 µg/mL (≈ 1.5 µM) | MIC (Pseudomonas aeruginosa [9]): 1 µg/mL (≈ 1.5 µM) | MIC (Pseudomonas aeruginosa [10]): 0.5 µg/mL (≈ 0.75 µM) | GM MIC (Pseudomonas aeruginosa [11]): 0.86 µg/mL | MIC50 (Pseudomonas aeruginosa [11]): 0.5 µg/mL (≈ 0.75 µM) | MIC90 (Pseudomonas aeruginosa [11]): 4 µg/mL (≈ 6 µM) | MIC (Pseudomonas aeruginosa [12]): 0.5 µg/mL (≈ 0.75 µM) | MIC (Pseudomonas aeruginosa [13]): 0.5 µg/mL (≈ 0.75 µM) | MIC (Pseudomonas aeruginosa [14]): 0.5 µg/mL (≈ 0.75 µM) | Ratio (Pseudomonas aeruginosa [15]): 0.25 | MIC (Pseudomonas aeruginosa [16]): 2 µg/mL (≈ 3 µM) | MIC (Pseudomonas aeruginosa [17]): 1.83 µg/mL (≈ 2.74 µM) | GM MIC (Pseudomonas aeruginosa [18]): 1.59 µg/mL | MIC50 (Pseudomonas aeruginosa [18]): 1 µg/mL | MIC90 (Pseudomonas aeruginosa [18]): 4 µg/mL | MIC (Pseudomonas aeruginosa [19]): 0.5 µg/mL (≈ 0.75 µM) | GM MIC (Pseudomonas aeruginosa [20]): 0.84 µg/mL | MIC50 (Pseudomonas aeruginosa [20]): 0.5 µg/mL (≈ 0.75 µM) | MIC90 (Pseudomonas aeruginosa [20]): 4 µg/mL (≈ 6 µM) | MIC (Pseudomonas aeruginosa [21]): 1 µg/mL (≈ 1.5 µM) | MIC (Pseudomonas aeruginosa [22]): 1 µg/mL (≈ 1.5 µM) | MIC (Pseudomonas aeruginosa [23]): 2.53 µg/mL (≈ 3.79 µM) | GM MIC (Pseudomonas aeruginosa [24]): 0.94 µg/mL | MIC50 (Pseudomonas aeruginosa [24]): 1 µg/mL (≈ 1.5 µM) | MIC90 (Pseudomonas aeruginosa [24]): 4 µg/mL (≈ 6 µM) | MIC (Pseudomonas aeruginosa [25]): 0.5 µg/mL (≈ 0.75 µM) | MIC (Pseudomonas aeruginosa [26]): 0.5 µg/mL (≈ 0.75 µM) | Ratio (Pseudomonas aeruginosa [27]): -0.5 | MIC (Pseudomonas aeruginosa [28]): 0.5 µg/mL (≈ 0.75 µM) | MIC (Pseudomonas aeruginosa [29]): > 8 µg/mL | GM MIC (Pseudomonas aeruginosa [30]): 0.91 µg/mL | MIC50 (Pseudomonas aeruginosa [30]): 1 µg/mL (≈ 1.5 µM) | MIC90 (Pseudomonas aeruginosa [30]): 4 µg/mL (≈ 6 µM)

C[C@@H](O)[C@H]1C(=O)N2C(C(=O)O)=C(SCCNC=N)C[C@H]12 [IMIPENEM ANHYDROUS]
MIC (Pseudomonas aeruginosa [1]): 2 µg/mL (≈ 6.68 µM) | MIC (Pseudomonas aeruginosa [2]): 16 µg/mL (≈ 53.4 µM) | MIC (Pseudomonas aeruginosa [3]): 2 µg/mL (≈ 6.68 µM) | MIC (Pseudomonas aeruginosa [4]): 16 µg/mL (≈ 53.4 µM) | MIC (Pseudomonas aeruginosa [10]): 16 µg/mL (≈ 53.4 µM) | MIC (Pseudomonas aeruginosa [12]): 2 µg/mL (≈ 6.68 µM) | MIC (Pseudomonas aeruginosa [13]): 16 µg/mL (≈ 53.4 µM) | MIC (Pseudomonas aeruginosa [14]): 16 µg/mL (≈ 53.4 µM) | MIC (Pseudomonas aeruginosa [16]): 2 µg/mL (≈ 6.68 µM) | Activity (Pseudomonas aeruginosa [31]): 57% | MIC (Pseudomonas aeruginosa [19]): 8 µg/mL (≈ 26.7 µM) | MIC (Pseudomonas aeruginosa [21]): 2 µg/mL (≈ 6.68 µM) | MIC (Pseudomonas aeruginosa [22]): 1 µg/mL (≈ 3.34 µM) | MIC (Pseudomonas aeruginosa [25]): 16 µg/mL (≈ 53.4 µM) | MIC (Pseudomonas aeruginosa [26]): 16 µg/mL (≈ 53.4 µM) | MIC (Pseudomonas aeruginosa [28]): 16 µg/mL (≈ 53.4 µM)

C[C@@H](O)[C@H]1C(=O)N2C(C(=O)O)=C(S[C@@H]3CN[C@H](C(=O)N(C)C)C3)[C@H](C)[C@H]12 [MEROPENEM]
MIC (Pseudomonas aeruginosa [1]): 2 µg/mL (≈ 5.22 µM) | MIC (Pseudomonas aeruginosa [2]): 8 µg/mL (≈ 20.9 µM) | MIC (Pseudomonas aeruginosa [3]): 2 µg/mL (≈ 5.22 µM) | MIC (Pseudomonas aeruginosa [4]): 1 µg/mL (≈ 2.61 µM) | MIC (Pseudomonas aeruginosa [10]): 2 µg/mL (≈ 5.22 µM) | MIC (Pseudomonas aeruginosa [12]): 0.5 µg/mL (≈ 1.3 µM) | MIC (Pseudomonas aeruginosa [13]): 8 µg/mL (≈ 20.9 µM) | MIC (Pseudomonas aeruginosa [14]): 4 µg/mL (≈ 10.4 µM) | MIC (Pseudomonas aeruginosa [16]): 2 µg/mL (≈ 5.22 µM) | Activity (Pseudomonas aeruginosa [31]): 52% | MIC (Pseudomonas aeruginosa [19]): 2 µg/mL (≈ 5.22 µM) | MIC (Pseudomonas aeruginosa [21]): 0.5 µg/mL (≈ 1.3 µM) | MIC (Pseudomonas aeruginosa [22]): 1 µg/mL (≈ 2.61 µM) | MIC (Pseudomonas aeruginosa [25]): 4 µg/mL (≈ 10.4 µM) | MIC (Pseudomonas aeruginosa [26]): 4 µg/mL (≈ 10.4 µM) | MIC (Pseudomonas aeruginosa [28]): 8 µg/mL (≈ 20.9 µM)

CCN1CCN(C(=O)N[C@@H](C(=O)N[C@@H]2C(=O)N3[C@@H]2SC(C)(C)[C@@H]3C(=O)O)c2ccccc2)C(=O)C1=O [PIPERACILLIN]
MIC (Pseudomonas aeruginosa [1]): 128 µg/mL (≈ 247 µM) | MIC (Pseudomonas aeruginosa [2]): 4 µg/mL (≈ 7.73 µM) | MIC (Pseudomonas aeruginosa [3]): 16 µg/mL (≈ 30.9 µM) | MIC (Pseudomonas aeruginosa [4]): > 256 µg/mL | MIC (Pseudomonas aeruginosa [10]): 4 µg/mL (≈ 7.73 µM) | MIC (Pseudomonas aeruginosa [12]): 4 µg/mL (≈ 7.73 µM) | MIC (Pseudomonas aeruginosa [13]): 32 µg/mL (≈ 61.8 µM) | MIC (Pseudomonas aeruginosa [14]): 64 µg/mL (≈ 124 µM) | MIC (Pseudomonas aeruginosa [16]): 64 µg/mL (≈ 124 µM) | MIC (Pseudomonas aeruginosa [19]): 4 µg/mL (≈ 7.73 µM) | MIC (Pseudomonas aeruginosa [21]): 64 µg/mL (≈ 124 µM) | MIC (Pseudomonas aeruginosa [22]): 64 µg/mL (≈ 124 µM) | MIC (Pseudomonas aeruginosa [25]): 64 µg/mL (≈ 124 µM) | MIC (Pseudomonas aeruginosa [26]): 64 µg/mL (≈ 124 µM) | MIC (Pseudomonas aeruginosa [28]): 64 µg/mL (≈ 124 µM)

Reference: ChEMBL document CHEMBL1240405, “Activity of a new cephalosporin, CXA-101 (FR264205), against beta-lactam-resistant Pseudomonas aeruginosa mutants selected in vitro and after antipseudomonal treatment of intensive care unit patients” (2010)
